Screening results deposited in PubChem BioAssay by several laboratories.
Rows were chosen to be rich in hits. Some 3.5% of all compounds tested hit in one or more screens of this group.
FLuc act counter = affects firefly luciferase, flagging false hits in luciferase stimulation screens; P08659; 200,000 tested, under 10 active; activation factor at 10 µM; AID 1027; ATPlite luciferase biochemical, luminescence, 10 min; 0 = ATP-free wells, 1 = DMSO control;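 active = luciferase activation factor, scaled between plate controls, of at least 2 with compound at 10 µM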
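Assay system: Luciferase/luciferin reagent mix; Medium: PBS as buffer for the ATP substrate; Dosing: test compounds dosed from 2 mM stocks in 100% DMSO; Times: 10 min, room temperature; Signal: luminescence from luciferase reaction; Read-out: luciferase activation; Controls: No-ATP low control, compound-free enzyme-plus-ATP high control.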
NF-kB neuron act = compounds increasing NF-kB expression in human neuronal cells | fold change at 12.5 µM | 1.6% of 190,000 active | NF-kB reporter expression; hits give high values; in the data active = fold change above about 3.3
APP 5'UTR act = activates APP 5'UTR luciferase reporter. activation, % at 2 µM. SH-SY5Y APP 5'UTR luciferase reporter, luminescence; zero percent = DMSO vehicle wells. 1% of 190,000 active;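 active = activation above a set limit, based on mean plus 3 SD of controls, cut at about 140% in these data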
FLuc inh counter = counter-screen for luciferase assay inhibitors: firefly luciferase inhibition. P08659. ATPLite firefly luciferase biochemical luminescence, 10 min. inhibition, % at 10 µM. 1.5% of 200,000 active. AID 1006;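 active = inhibition above about 50% when tested at 10 µM, limit read from the data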
STAT1 act = increases IFN-gamma driven STAT1 reporter signal. NIH 3T3 STAT1-luciferase reporter, luminescence; 100% = IFN-gamma alone, no compound. activation (% of control), % at 5.5 µM. 2.6% of 200,000 active. AID 932;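 active = activation above the screen-wide mean activation plus 3 SD, cut at about 130% in these data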;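 also: raw ratio to IFN-gamma control signal so 100% means no change and 0% no light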
Pf gametocyte = P. falciparum stage V gametocyte viability inhibition | 0.065% of 150,000 active | inhibition, % at 10.9 µM | AID 743093 | P. falciparum stage V gametocytes, ATP luminescence, 24 h;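 active = inhibition above the mean plus 3 SD of compounds within the control limits, set per campaign, cut at about 38% in these data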;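 also: 0% = DMSO wells and 100% = medium only without gametocytes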
* = called active by the depositor; . = not tested or not shown.

SMILES	FLuc act counter	NF-kB neuron act	APP 5'UTR act	FLuc inh counter	STAT1 act	Pf gametocyte
COc1ccc(/C(O)=C2/C(=O)C(=O)N(CCN3CCOCC3)C2c2ccccn2)cc1 (stereo unspecified)	1.1	1.3	-16	-6	143*	.
CC(C)C1COC(c2cccc3ccccc23)=N1 (stereo unspecified)	0.7	3.7*	103	32	143*	.
CC(NC(=O)c1sc2ccccc2c1Cl)C1CCCO1 (stereo unspecified)	0.4	2.1	32	63*	125	12
CCCn1c(C(C)C)n[nH]c1=S	.	.	.	.	.	13
Clc1ccccc1-c1nc(-c2cccnc2)no1	0.3	1.4	111	74*	129*	-5
Cc1oc(-c2ccccc2Cl)nc1CSCC(=O)O	1	0.82	-21	-1	99	.
CCOC(=O)c1sc(NC(=O)CSc2nc(C)cc(C)n2)c(C#N)c1C	1	0.95	13	-3	95	1
O=C(/C=C/Nc1ccccc1C(=O)O)c1cccs1	0.4	0.98	50	65*	143*	5
Cc1ccc(/C=N/NC(=O)c2nn(C)cc2Cl)cc1	0.1	2.1	42	86*	129*	.
O=C(Nc1cccc(Cl)c1)Nc1ccc(Br)cc1F	1	1	64	-1	112	-10
Cc1ccc2nc(-c3ccc4c(c3)OCCO4)cn2c1	.	.	.	.	.	-2
CC(c1ccco1)N(C(=O)C12CC3CC(CC(C)(C3)C1)C2)c1ccccn1 (stereo unspecified)	1	1.1	17	-3	110	-5
Nc1c(-c2ccc(Cl)cc2)cnn1-c1cccc(C(F)(F)F)c1	1	2.2	64	1	121	.
COc1ccc(NC(=O)c2ccc(-c3ccccc3Cl)o2)cc1	1	2.2	49	2	130*	-3
COc1ccc(N=C2C(=Nc3ccc(OC)cc3)N(c3ccccc3)C(=S)N2C(=O)c2ccc(Cl)cc2)cc1	1	6.8*	10	4	118	-11
O=C(Nc1ccccn1)c1ccc2ccccc2n1	0.2	5.9*	141*	84*	111	.
COCCn1c(C)cc(C(=O)COC(=O)c2ccc[nH]c2=O)c1C	0.2	0.29	-1	84*	75	.
Cc1ccccc1-c1nnc(NC(=O)c2cc3ccccc3oc2=O)s1	1.1	1.2	19	-5	103	.
COCCCNC(=O)C(C)N1c2cccc3cccc(c23)S1(=O)=O (stereo unspecified)	.	.	.	.	.	-18
O=C(Nc1ccc(N2CCOCC2)c(Cl)c1)c1ccc(F)cc1	0.9	2.1	43	10	121	-4
Nc1cc(=O)[nH]c(SCC(=O)N2CCCc3ccccc32)n1	1.1	0.95	-12	-6	103	1
Brc1ccc(-c2nc(-c3ccccn3)no2)o1	0.3	2.7	92	74*	67	.
Cc1ccc(-c2nn(-c3ccccc3)cc2CSC(=N)N)cc1	1.1	4.9*	16	-8	102	0
CC(=O)Nc1nc(C)c(Oc2ccccc2)c(=O)[nH]1	1.1	1.2	-8	-9	104	7
COc1cccc(-c2nnn(CC(=O)N3CCCCC3)n2)c1	.	.	.	.	.	24
SMILES	FLuc act counter	NF-kB neuron act	APP 5'UTR act	FLuc inh counter	STAT1 act	Pf gametocyte
COc1ccc2nc3cccc(OC)c3nc2c1	0.9	0.95	7	5	129*	-6
O=C(CN1C(=O)NC2(CCCCCC2)C1=O)Nc1ccc(S(=O)(=O)N2CCOCC2)cc1	1.1	0.98	25	-7	100	.
Cc1cccc(CN2CCN(C(=O)CCl)CC2)c1	1	1.2	-7	-3	84	-5
C=C1CCN(c2ccc(C(=O)NCc3ccc(OC)cc3)cc2[N+](=O)[O-])CC1	.	.	.	.	.	7
COc1ccc2c(c1OC)C(=O)N1c3ccccc3COC21 (stereo unspecified)	0.3	4.4*	82	72*	148*	.
C/C(=N/NC(=O)c1cccs1)c1c(C)[nH]n(-c2nc3ccccc3s2)c1=O	0.1	2	87	93*	103	56*
Cc1ccc2nc(N3CCCCC3)c(C=O)c(=O)n2c1	1	1.1	-4	-3	103	.
Cc1cc(SCC(=O)Nc2cccc(S(=O)(=O)NC3=NCCCCC3)c2)c(C)cc1Br	1.1	3.4*	14	-7	100	-9
O=C(NC1CCCCC1)c1cc(-c2ccco2)on1	0.9	2.6	60	10	130*	.
